The record followed here is ChEMBL document CHEMBL1142963, “Novel sigma receptor ligands: synthesis and biological profile” (J Med Chem, 2007).

Molecules are shown by their SMILES. Activity calls are given as the source filed them. The rule behind the calls is not given here. Where only a bound is given, the exact number is not on record here.

The target in experiment [1] is 5-hydroxytryptamine receptor 4 (Cavia porcellus, UniProt O70528). Kind of experiment: Displacement of [3H][…] from guinea pig cortex 5HT4 receptor. An outline of the steps:
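Rat brain tissue by target: striatum for D1, D2 and DAT; olfactory tubercle for D3; cortex for muscarinic, 5-HT3, 5-HT2A, α1, α2, H1, NMDA and SERT; guinea pig cortex for 5-HT4. Inhibitors at seven to nine concentrations. After incubation, samples were filtered on glass fibre filters, washed three times with ice-cold buffer and counted by liquid scintillation. Ki values were derived by curve fitting.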

Another experiment is filed under the species Rattus norvegicus. Put plainly: Increase in TG-2 expression in albino Wistar rat primary 14 DIV astroglial cell at 25 uM after 24 hrs by CLSM analysis. Format: functional. An outline of the steps:
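Astrocytes at 14 DIV were treated with 25 µM for 24 h and fixed in 4% paraformaldehyde for 20 min. They were blocked with 1% normal serum for 1 h, then incubated overnight with anti-TG-2 monoclonal (1:500), followed by FITC and TRITC anti-IgG (1:64, 2 h each). Confocal imaging at fixed settings measured cytosolic and nuclear fluorescence intensity versus control after nonspecific subtraction.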

Sequence of 5-hydroxytryptamine receptor 4 (O70528 whole entry): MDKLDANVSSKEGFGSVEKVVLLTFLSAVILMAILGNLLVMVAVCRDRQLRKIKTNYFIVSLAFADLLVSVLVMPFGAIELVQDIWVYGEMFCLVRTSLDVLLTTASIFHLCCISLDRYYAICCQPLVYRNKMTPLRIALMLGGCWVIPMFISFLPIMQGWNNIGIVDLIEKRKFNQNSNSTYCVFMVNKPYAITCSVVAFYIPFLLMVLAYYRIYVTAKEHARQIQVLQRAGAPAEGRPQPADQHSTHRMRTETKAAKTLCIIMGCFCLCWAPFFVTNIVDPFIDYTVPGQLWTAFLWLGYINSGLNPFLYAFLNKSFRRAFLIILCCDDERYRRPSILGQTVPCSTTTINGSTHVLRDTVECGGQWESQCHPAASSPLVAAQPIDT

Take `COC(=O)C1(c2ccc(C)cc2)CC1CN1CCC(O)(c2ccccc2)CC1` (configuration not stated): the Ki in experiment [1] was > 10 µM. Further, the result in the experiment listed under Rattus norvegicus was Active.
